Results collected from several papers.
Compare with care: the assays were run in different laboratories.
Target: Serine/threonine-protein kinase PLK1 (PLK1, Homo sapiens, UniProt P53350)

| Structure (SMILES) | assay | system | setting | measurement | value |
| --- | --- | --- | --- | --- | --- |
| Cn1c(=O)n(-c2ccc(C(C)(C)C#N)cc2)c2c3cc(-c4cnc5ccccc5c4)ccc3ncc21 | enzyme activity, inhibitor | – | 10 µM | remaining activity | 95% |
| Nc1nc(NC2CCCCC2)sc1C(=O)c1ccccc1 | enzyme activity, inhibitor | – | 10 µM | remaining activity | 82% |
| Cc1ccc(NC(=O)c2ccc(CN3CCN(C)CC3)cc2)cc1Nc1nc(-c2cccnc2)cs1 | cell-free assay | – | 0.5 µM | remaining signal | 101% |
| COc1cc(Nc2cnc(C#N)c(O[C@H](C)CN(C)C)n2)ncc1-c1cnn(C)c1 | enzyme activity, inhibitor, radiometric | – | 1 µM | remaining activity | 88% |
| CN1CC(Oc2cnc(C#N)cc2-c2ccn3nc(NC(=O)C4CC4)cc3c2)C1 | enzyme activity, inhibitor | – | 1 µM | inhibition | 6% |
| CSc1nc(C)c(-c2ccnc(Nc3ccc(N4CCOCC4)cc3)c2)[nH]1 | enzyme activity, inhibitor | – | 10 µM | inhibition | 6.3% |
| CS(=O)(=O)Nc1cccc(-c2csc(NC(=O)CSc3nc4nccnc4c(=O)n3CCc3ccccc3)n2)c1 | enzyme activity, inhibitor | – | 10 µM | inhibition | 11% |
| COc1cc(Cl)c(C(=O)N[C@@H](CN[C@H]2CC[C@@H](N)CC2)Cc2ccc(C#N)cc2)cc1-c1ccc(CN[C@H](C)c2ccc(C)cc2)o1 | enzyme activity, inhibitor | – | 1 µM | remaining activity | 94% |
| CCN(CC)CCNC(=O)c1c(C)[nH]c(/C=C2\C(=O)Nc3ccc(F)cc32)c1C | cell-free assay | – | 0.5 µM | remaining signal | 96.4% |
| COc1cc(/C=C/C(=O)CC(=O)/C=C/c2ccc(O)c(OC)c2)ccc1O | enzyme activity, inhibitor | – | 1 µM | activity vs control | 75% |
| COc1cc(Nc2c(C#N)cnc3cc(OCCCN4CCN(C)CC4)c(OC)cc23)c(Cl)cc1Cl | cell-free assay | – | 0.5 µM | remaining signal | 93.8% |
| Cc1cc(-n2nc(Cc3cc(F)cc(C(F)(F)F)c3)nc2C)ccc1C(N)=O | cell-free assay, competition with immobilised ligand | – | 1 µM | remaining binding | 100% |
| Cc1ccc(NC(=O)c2ccc(C)c(C(F)(F)F)c2)cc1C#Cc1nn(C2CCC(O)CC2)c2ncnc(N)c12 (stereo not shown) | cell-free assay | – | 10 µM | remaining signal | 92% |
| Cc1c(NC(=O)c2cc(C(N)=O)nc3cc(F)ccc23)c(C(F)(F)F)nn1Cc1ccc(C(C)(C)C)cc1 | cell-free assay, competition with immobilised ligand | – | 1 µM | remaining binding | 99% |
| CCN1CCN(Cc2ccc(NC(=O)c3ccc(C)c(Oc4ccnc5[nH]ccc45)c3)cc2C(F)(F)F)CC1 | target engagement in cells, inhibitor, chemoproteomics | Huh-7 | 1 µM | inhibition | -16.2% |
| CC(C)(C)c1nc2c(s1)c1nc(N)ncc1c1ccc(NS(=O)(=O)c3c(F)cccc3F)c(F)c12 | enzyme activity, inhibitor, radiometric | – | 1 µM | remaining activity | 101% |
| FC(F)(F)Oc1cccc(-c2cnc3ccc(-c4ccncc4)nn23)c1 | enzyme activity, inhibitor, radiometric | – | 5 µM | activity vs control | 98% |

| Structure (SMILES) | assay | system | setting | measurement | value |
| --- | --- | --- | --- | --- | --- |
| Nc1ncnc2occ(-c3ccc(NC(=O)Nc4cc(C(F)(F)F)ccc4F)cc3)c12 | cell-free assay, inhibitor | – | 20 µM | remaining signal | 100% |
| Cc1cc(NC(=O)c2cccc(S(F)(F)(F)(F)F)c2)cc(-n2ccn3nc(-c4cccnc4)cc23)c1 | cell-free assay, competition with immobilised ligand | – | 1 µM | remaining binding | 95.3% |
| CCOc1cc(-c2nncn2C)ccc1Nc1ncc2cc(C)nc(NCC(C)(C)C)c2n1 | enzyme activity, inhibitor, FRET | – | 1 µM | inhibition | 17% |
| CN(C)C1CCN(CC#Cc2nn(C3CCCC3)c3nc(NCc4ccccc4)ncc23)C1 (stereo not shown) | enzyme activity, inhibitor, FRET | – | 1 µM | inhibition | -5% |
| O=C(Nc1cnn(-c2csc(C(=O)NC3COC3)c2)c1)Nc1ccccc1Cl | enzyme activity, inhibitor | – | 5 µM | remaining activity | 97% |
| CC(C)CC(=O)N1CCc2nc(-c3ccc(Br)cc3)nc(N(C)Cc3ccccc3)c2C1 | cell-free assay, competition with immobilised ligand | – | 0.1 µM | remaining binding | 100% |
| CS(=O)(=O)CCNCc1ccc(-c2ccc3ncnc(Nc4ccc(OCc5cccc(F)c5)c(Cl)c4)c3c2)o1 | cell-free assay | – | 0.5 µM | remaining signal | 99% |
| CNCc1ccccc1-c1csc([C@@H](C)Nc2nc(C)nc3cc(OC)c(OC)cc23)c1 | cell-free assay, competition with immobilised ligand | – | 1 µM | remaining binding | 80% |
| COc1cc2ncnc(Nc3ccc(Oc4ccccc4)c(C)c3C)c2cc1OC | enzyme activity, inhibitor | – | 1 µM | inhibition | -1% |
| Cc1[nH]c(/C=C2\C(=O)Nc3ccc(F)cc32)c(C)c1C(=O)N[C@H]1CCN(C(=O)N(C)C)C1 | enzyme activity, inhibitor | – | 0.1 µM | remaining activity | 126% |
| CCN(CC)c1ccc(C2=NNC(=O)CC2C)cc1[N+](=O)[O-] (stereo not shown) | enzyme activity, inhibitor | – | 10 µM | remaining activity | 103% |
| O=C(Nc1cccnn1)N1CC(C/C=C/c2cncc(Oc3ccc(C(F)(F)F)cn3)n2)C1 | cell-free assay, competition with immobilised ligand | – | 1 µM | remaining binding | 87% |
| Cc1cc(NC(=O)c2cccc3cc(-c4cccc5[nH]nc(N)c45)ccc23)ccc1F | enzyme activity, inhibitor | – | 0.1 µM | activity vs control | 92% |
| CC(=O)C1=C(C)N(c2cccc(C(F)(F)F)c2)C(=O)N[C@@H]1c1ccc(C#N)nc1 | cell-free assay, competition with immobilised ligand | – | 1 µM | remaining binding | 100% |
| CC(C)(O)[C@H]1CC[C@H](Nc2ccc3ncc(-c4cccc(C(F)(F)F)c4)n3n2)CC1 | enzyme activity, inhibitor | – | 1 µM | remaining activity | 94.4% |
| Cc1sc(C(=O)NC2COC2)cc1-n1cc(NC(=O)Nc2c(F)cccc2Cl)cn1 | enzyme activity, inhibitor | – | 10 µM | remaining activity | 102% |
| CNC(=O)Nc1ccc2c(c1)CC[C@@]21OC(=O)N(CC(=O)N(Cc2ccc(F)cc2)[C@@H](C)C(F)(F)F)C1=O | cell-free assay, competition with immobilised ligand | – | 1 µM | remaining binding | 63% |
